Screens as filed in PubChem BioAssay.
Hep lipid drop – inhibitors of hepatocyte lipid droplet formation, primary screen, imaging, high-throughput imaging, BODIPY stain. inhibition, % at 6.5 µM. hit rate 0.4% among 240,000. AID 1656, 2009. AML12 mouse hepatocytes, oleate lipid droplets;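 active means lipid droplet intensity inhibited by at least 50%, with more than 500 cells counted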
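Assay system: AML12 mouse liver cells | Compound dosing: One dose, 6.5 µM compound | Read-out basis: Droplet intensity reduction, % inhibition | Measured by: Fluorescence imaging, 20x objective, two fields per well | Schedule: Overnight treatment with compound plus oleate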
NOD2-RIPK2 inh – NOD2-RIPK2 binding disruptors in cells, primary screen, fluorescence, CHO cells, BLA complementation. CCF4 ratio. inhibition, % at 4.98 µM. hit rate 0.38% among 360,000. AID 624267, 2012; in the data active means inhibition above about 21%;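 further: 0% = vehicle only and 100% = reference blocker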
TLR9-MyD88 block – inhibitors of TLR9-MyD88 association in cells, primary screen, cell-based, CHO, BLA complementation, fluorescence; CCF4 FRET ratio; Toll-like receptor 9 (Homo sapiens) + Myeloid differentiation primary response protein …; inhibition, % at 4.98 µM; hit rate 0.21% among 340,000;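 active means inhibition above the mean over all tested compounds plus 3 SD, cut at about 21% in these data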;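 further: 0% = DMSO only wells and 100% = clavulanate BLA inhibitor control wells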
SR-BI DiI-HDL act – activators of SR-BI mediated DiI-HDL uptake, primary screen, ldlA[mSR-BI] CHO cells, DiI fluorescence. 3 h; 100 = double the neutral-control signal. activation, % at 12.5 µM. hit rate 0.096% among 320,000. AID 504775, 2011;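 active means mean replicate activation of at least 60% and every replicate at or above 60%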;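 further: 0% = median plate neutral-control signal and 100% = twice that signal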
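material = CHO ldlA[mSR-BI] cells | medium = Ham's F12 with 0.5% BSA, HEPES 25 mM, pH 7.4 | reagent = fluorescent DiI-HDL, 10 µg/mL final | compound dosing = single-point compound dose | incubation = 3 h, 37 °C | measured by = bottom-read fluorescence, 550/595 nm | measure = HDL uptake via cellular fluorescence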
SR-BI DiI inh – inhibitors of SR-BI mediated HDL lipid uptake, primary screen, ldlA[mSR-BI] cells, fluorescence, single point. Scavenger receptor class B member 1 (Mus musculus), Q61009. ldlA[mSR-BI] CHO cells, DiI-HDL uptake fluorescence, 3 h. inhibition, % at 12.5 µM. hit rate 0.96% among 320,000. AID 488896, 2010;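 active means mean replicate inhibition of at least 70% and a set share of replicates each scoring 70 or more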;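 further: 0% = median of neutral control wells and 100% = median of positive control wells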
Target sequence (Q61009 whole entry, looked up): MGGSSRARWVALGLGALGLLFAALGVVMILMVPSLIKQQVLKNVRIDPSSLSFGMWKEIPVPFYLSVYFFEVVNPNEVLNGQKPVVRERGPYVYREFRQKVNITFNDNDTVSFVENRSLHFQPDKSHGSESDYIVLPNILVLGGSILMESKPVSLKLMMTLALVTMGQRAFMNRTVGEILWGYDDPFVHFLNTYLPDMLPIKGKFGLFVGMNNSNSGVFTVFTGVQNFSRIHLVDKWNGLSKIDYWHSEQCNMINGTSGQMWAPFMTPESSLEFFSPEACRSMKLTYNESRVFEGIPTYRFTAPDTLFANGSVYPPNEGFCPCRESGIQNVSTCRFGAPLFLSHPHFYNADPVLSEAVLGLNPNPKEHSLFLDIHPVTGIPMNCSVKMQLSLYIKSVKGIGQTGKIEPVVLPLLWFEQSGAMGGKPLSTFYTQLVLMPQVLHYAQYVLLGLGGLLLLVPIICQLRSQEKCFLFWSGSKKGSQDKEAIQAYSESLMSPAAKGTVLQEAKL
TLR4-MyD88 BLA – inhibitors of TLR4-MyD88 association in cells, primary screen, cell-based, HeLa CL3-4, BLA complementation, FRET ratio | Toll-like receptor 4 (Homo sapiens) + Myeloid differentiation primary response protein … | HeLa CL3-4 TLR4/MyD88 BLA complementation | inhibition, % at 8.4 µM | hit rate 0.18% among 200,000 | AID 861, 2007; in the data active means inhibition above about 25%;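 further: 0% = vehicle and 100% = reference inhibitor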
TLR9-MyD88 cf – TLR9-MyD88 association inhibitors, retest, confirmation, cell-based, CHO, BLA complementation, fluorescence, triplicate; shares compounds with TLR9-MyD88 block; CCF4 FRET ratio; inhibition, % at 4.98 µM; hit rate 51% among 680; AID 540250, 2011;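 active means mean inhibition across three repeats above about 21% taken from the earlier screen, limit read from the data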;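 further: blue over green emission ratio reports constitutive TLR9 MyD88 association via BLA complementation; 0% = DMSO vehicle wells and 100% = clavulanate BLA inhibitor wells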
BLA counter-1 – beta-lactamase reporter inhibitors in CHO cells, artefact control for TLR9-MyD88 binding inhibitor project, cell-based, fluorescence; shares compounds with TLR9-MyD88 block; inhibition, % at 4.98 µM; AID 540251, 2011; CHO-BLA cells, CCF4 FRET ratio, BLA reporter; hit rate 7% among 680;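 active means mean inhibition above a 50% cutoff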;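 further: counterscreen of TLR9-MyD88 hits on CMV-driven BLA in CHO-K1 cells; 0% = DMSO alone and 100% = clavulanate blocking BLA; higher means less blue over green ratio so more BLA blockade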
TLR9 CHO tox – CHO cell viability loss – luminescence, single concentration, cytotoxicity control for TLR9-MyD88 binding inhibitor project; hit rate 39% among 680; shares compounds with TLR9-MyD88 block; inhibition, % at 4.98 µM; AID 588336, 2011; TLR9-MyD88 CHO cells cytotoxicity; in the data active means inhibition above about 11%
NOD2 RIPK2 conf – NOD2-RIPK2 binding disruptors, retest, confirmation, fluorescence, CHO cells, BLA complementation, triplicate. shares compounds with NOD2-RIPK2 inh. CCF4 FRET. inhibition, % at 4.98 µM. hit rate 70% among 1,200. AID 624370, 2012;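 active means mean inhibition across replicates above a set limit taken from the earlier primary screen, cut at about 21% in these data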;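 further: 0% = DMSO-only wells and the high end = clavulanate BLA-blocked wells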
BLA counter-2 – NOD2-RIPK2 counterscreen BLA reporter activity | shares compounds with NOD2-RIPK2 inh | CHO BLA reporter, CCF4 FRET ratio | inhibition, % at 4.98 µM | hit rate 57% among 1,200;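 active means mean inhibition above the low-control mean inhibition plus three low-control SD, cut at about 11% in these data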;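 further: 0% = DMSO only wells and 100% = clavulanate high control wells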
The depositor's hits bear a star. Most compounds without a hit are left out; they make up all but 1.6% or so of the library.

How did Cc1ccc(/C=C/C(=O)Nc2ccc(Oc3ccccc3)cc2)o1 do in these assays?
Hep lipid drop: 5; NOD2-RIPK2 inh: 5; TLR9-MyD88 block: 7; SR-BI DiI-HDL act: -24; SR-BI DiI inh: 24; TLR4-MyD88 BLA: -4

Results for CCOc1ccc(CNC(=O)CCS(=O)(=O)Cc2ccccc2C)cc1OC ?
Hep lipid drop: 13; NOD2-RIPK2 inh: 3; TLR9-MyD88 block: -8; TLR4-MyD88 BLA: 0

What do the screens show for `COc1cc(OC)nc(-n2ncc(Br)c(Br)c2=O)n1`?
NOD2-RIPK2 inh: 50*; TLR9-MyD88 block: 23*; SR-BI DiI-HDL act: 28; SR-BI DiI inh: -28; TLR4-MyD88 BLA: 7; TLR9-MyD88 cf: 27*; BLA counter-1: 22; TLR9 CHO tox: 100*; NOD2 RIPK2 conf: 60*; BLA counter-2: 10

Results for Nc1cccc2c1C(=O)N(CCOc1ccc(F)cc1)C2=O ?
Hep lipid drop: -2; NOD2-RIPK2 inh: 22*; TLR9-MyD88 block: 23*; SR-BI DiI-HDL act: -7; SR-BI DiI inh: 7; TLR9-MyD88 cf: 15; BLA counter-1: 18; TLR9 CHO tox: 3; NOD2 RIPK2 conf: 33*; BLA counter-2: 44*

How did COc1ccc(NC(=O)CCC2COc3ccccc3O2)c(OC)c1 (stereo unspecified) do in these assays?
Hep lipid drop: 13; NOD2-RIPK2 inh: -5; TLR9-MyD88 block: 0; TLR4-MyD88 BLA: 0

How did CN(CCNC(=O)C1CCCN(c2ncnc3c2nc2n3CCCCC2)C1)Cc1ccccc1 (stereo unspecified) do in these assays?
Hep lipid drop: 9; NOD2-RIPK2 inh: 15; TLR9-MyD88 block: 5; SR-BI DiI-HDL act: 29; SR-BI DiI inh: -29

Results for Fc1ccccc1Cn1cc(C(=S)N2CCOCC2)c2ccccc21 ?
Hep lipid drop: 11; NOD2-RIPK2 inh: 0; TLR9-MyD88 block: 4; SR-BI DiI-HDL act: -5; SR-BI DiI inh: 5

How did COc1ccc(C2=CC(c3ccc(OC)c(OC)c3)n3nnnc3N2)c(OC)c1 (stereo unspecified) do in these assays?
NOD2-RIPK2 inh: 44*; TLR9-MyD88 block: 39*; SR-BI DiI-HDL act: -47; SR-BI DiI inh: 47; TLR4-MyD88 BLA: 4; TLR9-MyD88 cf: 21*; BLA counter-1: 26; TLR9 CHO tox: 8; NOD2 RIPK2 conf: 3; BLA counter-2: 7

Results for CCn1cc(C(=O)N[C@H](C(=O)NCCCn2ccnc2)C(C)C)c(=O)c2cc3c(cc21)OCO3 ?
Hep lipid drop: -2; NOD2-RIPK2 inh: 0; TLR9-MyD88 block: -3; SR-BI DiI-HDL act: 11; SR-BI DiI inh: -11
